{
  "source": "ChEMBL document CHEMBL1153616",
  "about": "“Synthesis and antiviral activity of new pyrazole and thiazole derivatives” (Eur J Med Chem, 2009)",
  "key": {"[1]": {"assay": "Cytotoxicity against HEL cells assessed as minimum cytotoxic concentration required to cause microscopically detectable alteration in normal cell morphology", "format": "cell-based", "conditions": "human", "procedure,_shortened": "(§1)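 Run in parallel with antiviral assays on uninfected cell cultures; test compounds from 10 mg/ml DMSO stocks in serial dilution. Value is minimum cytotoxic concentration (MCC) producing microscopically detectable alteration of normal cell morphology.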"}, "Human alphaherpesvirus 2": {"tested_on": "Human alphaherpesvirus 2", "assay": "Antiviral activity against HSV2 G infected in human HEL cells assessed as inhibition of virus-induced cytopathicity after 3 days", "format": "functional, organism-based", "conditions": "Human alphaherpesvirus 2, strain G, 72 h", "procedure,_shortened": "(§2)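 Confluent cell monolayers infected with 100 CCID50 virus; after 2 h adsorption at 37 °C, virus removed and serial compound dilutions added (DMSO stocks 10 mg/ml). Incubated 37 °C for 3 days until complete CPE in untreated virus control. EC50 = concentration protecting 50% of infected cells from viral cytopathogenicity; \">\" marks highest concentration tested.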"}, "Vaccinia virus [2]": {"tested_on": "Vaccinia virus", "assay": "Antiviral activity against Vaccinia virus infected in human HEL cells assessed as inhibition of virus-induced cytopathicity after 3 days", "format": "functional, organism-based", "conditions": "Orthopoxvirus vaccinia, 72 h"}, "[3]": {"tested_on": "Vesicular stomatitis virus", "assay": "Antiviral activity against Vesicular stomatitis virus infected in human HEL cells assessed as inhibition of virus-induced cytopathicity after 3 days", "format": "functional, organism-based", "conditions": "72 h"}, "Human alphaherpesvirus 1 [4]": {"tested_on": "Human alphaherpesvirus 1", "assay": "Antiviral activity against thymidine kinase-deficient ACV-resistant HSV1 KOS infected in human HEL cells assessed as inhibition of virus-induced cytopathicity after 3 days", "format": "functional, organism-based", "conditions": "Human alphaherpesvirus 1, KOS, 72 h"}, "[5]": {"assay": "Cytotoxicity against human HeLa cells assessed as minimum cytotoxic concentration required to cause microscopically detectable alteration in normal cell morphology", "format": "cell-based", "procedure,_shortened": "as §1"}, "[6]": {"tested_on": "Vesicular stomatitis virus", "assay": "Antiviral activity against Vesicular stomatitis virus infected in human HeLa cells assessed as inhibition of virus-induced cytopathicity after 3 days", "format": "functional, organism-based", "conditions": "72 h"}, "Human alphaherpesvirus 1 [7]": {"tested_on": "Human alphaherpesvirus 1", "assay": "Antiviral activity against HSV1 KOS infected in human HEL cells assessed as inhibition of virus-induced cytopathicity after 3 days", "format": "functional, organism-based", "conditions": "Human alphaherpesvirus 1, KOS, 72 h"}, "Coxsackievirus B4 [8]": {"tested_on": "Coxsackievirus B4", "assay": "Antiviral activity against Coxsackievirus B4 infected in human HeLa cells assessed as inhibition of virus-induced cytopathicity after 3 days", "format": "functional, organism-based", "conditions": "Enterovirus B, 72 h", "procedure,_shortened": "(§3)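 Confluent cell monolayers infected with 100 CCID50 virus; after 2 h adsorption at 37 °C, virus removed and serial compound dilutions added (DMSO stocks 10 mg/ml). Incubated 37 °C for 3 days until complete CPE in untreated virus control.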"}, "[9]": {"tested_on": "Respiratory syncytial virus", "assay": "Antiviral activity against RSV infected in human HeLa cells assessed as inhibition of virus-induced cytopathicity after 3 days", "format": "functional, organism-based", "conditions": "72 h", "procedure,_shortened": "as §2"}, "[10]": {"assay": "Cytotoxicity against african green monkey Vero cells assessed as minimum cytotoxic concentration required to cause microscopically detectable alteration in normal cell morphology", "format": "cell-based", "conditions": "chlorocebus sabaeus", "procedure,_shortened": "as §1"}, "Human respirovirus 3": {"tested_on": "Human respirovirus 3", "assay": "Antiviral activity against Parainfluenza virus type 3 infected in african green monkey Vero cells assessed as inhibition of virus-induced cytopathicity after 3 days", "format": "functional, organism-based", "conditions": "Human respirovirus 3, Vero, 72 h", "procedure,_shortened": "as §2"}, "[11]": {"tested_on": "Mammalian orthoreovirus 1", "assay": "Antiviral activity against Reovirus 1 infected in african green monkey Vero cells assessed as inhibition of virus-induced cytopathicity after 3 days", "format": "functional, organism-based", "conditions": "Mammalian orthoreovirus 1, Vero, 72 h", "procedure,_shortened": "as §2"}, "Sindbis virus": {"tested_on": "Sindbis virus", "assay": "Antiviral activity against Sindbis virus infected in african green monkey Vero cells assessed as inhibition of virus-induced cytopathicity after 3 days postinfection", "format": "functional, organism-based", "conditions": "72 h", "procedure,_shortened": "as §2"}, "Coxsackievirus B4 [12]": {"tested_on": "Coxsackievirus B4", "assay": "Antiviral activity against Coxsackievirus B4 infected in african green monkey Vero cells assessed as inhibition of virus-induced cytopathicity after 3 days", "format": "functional, organism-based", "conditions": "Enterovirus B, 72 h", "procedure,_shortened": "as §2"}, "Punta Toro virus": {"tested_on": "Punta Toro virus", "assay": "Antiviral activity against Punta Toro virus infected in african green monkey Vero cells assessed as inhibition of virus-induced cytopathicity after 3 days", "format": "functional, organism-based", "conditions": "72 h", "procedure,_shortened": "as §3"}, "[13]": {"assay": "Selectivity index, ratio of MCC for human HEL cells to EC50 for sVaccinia virus", "format": "toxicity, cell-based", "procedure,_shortened": "(§4)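 The ratio was MCC/EC50. MCC was the minimum concentration causing microscopically visible change in normal morphology of uninfected HEL, HeLa or Vero cells, scored in parallel with the antiviral test. EC50 came from the CPE assay: 100 CCID50 infection, 2 h adsorption at 37 °C, serial compound dilutions, and 3 days at 37 °C. It was the concentration protecting 50% of cells from virus-induced CPE.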"}, "[14]": {"assay": "Selectivity index, ratio of MCC for african green monkey Vero cells to EC50 for Reovirus 1", "format": "toxicity, cell-based", "conditions": "read-out: Selectivity Index", "procedure,_shortened": "as §4"}, "[15]": {"assay": "Selectivity index, ratio of MCC for african green monkey Vero cells to EC50 for Sindbis virus", "format": "toxicity, cell-based", "conditions": "read-out: Selectivity Index", "procedure,_shortened": "as §4"}, "[16]": {"assay": "Selectivity index, ratio of MCC for african green monkey Vero cells to EC50 for Coxsackievirus B4", "format": "toxicity, cell-based", "conditions": "read-out: Selectivity Index", "procedure,_shortened": "as §4"}, "[17]": {"assay": "Selectivity index, ratio of MCC for african green monkey Vero cells to EC50 for Punta Toro virus", "format": "toxicity, cell-based", "conditions": "read-out: Selectivity Index", "procedure,_shortened": "as §4"}, "Vaccinia virus [18]": {"tested_on": "Vaccinia virus", "assay": "Antiviral activity against Vaccinia virus Lister", "format": "functional, organism-based"}, "Vaccinia virus [19]": {"tested_on": "Vaccinia virus", "assay": "Antiviral activity against Vaccinia virus Western Reserve", "format": "functional, organism-based", "conditions": "Orthopoxvirus vaccinia"}, "Vaccinia virus [20]": {"tested_on": "Vaccinia virus", "assay": "Antiviral activity against Vaccinia virus Copenhagen", "format": "functional, organism-based", "conditions": "Orthopoxvirus vaccinia"}, "Cowpox virus": {"tested_on": "Cowpox virus", "assay": "Antiviral activity against Cowpox virus Brighton", "format": "functional, organism-based", "conditions": "Cowpox virus (Brighton Red)"}},
  "note": "Calls of active or inactive are those of the source. The calls are words filed in the database; no cut-off is given here.",
  "data": [
    {"compound": "CC(=O)N1N=C(c2ccc(Cl)cc2)CC1c1ccc(OCc2ccccc2)cc1", "note": "(stereo not given)", "values": [
      {"measurement": "MCC", "setting": "[1]", "result": 100, "unit": "µg/mL"},
      {"measurement": "EC50", "setting": "Human alphaherpesvirus 2", "result": "> 20", "unit": "µg/mL"},
      {"measurement": "EC50", "setting": "Vaccinia virus [2]", "result": 7, "unit": "µg/mL"},
      {"measurement": "EC50", "setting": "[3]", "result": "> 20", "unit": "µg/mL"},
      {"measurement": "EC50", "setting": "Human alphaherpesvirus 1 [4]", "result": "> 20", "unit": "µg/mL"},
      {"measurement": "MCC", "setting": "[5]", "result": "≥ 20", "unit": "µg/mL"},
      {"measurement": "EC50", "setting": "[6]", "result": "> 20", "unit": "µg/mL"},
      {"measurement": "EC50", "setting": "Human alphaherpesvirus 1 [7]", "result": "> 20", "unit": "µg/mL"},
      {"measurement": "EC50", "setting": "Coxsackievirus B4 [8]", "result": "> 20", "unit": "µg/mL"},
      {"measurement": "EC50", "setting": "[9]", "result": "> 20", "unit": "µg/mL"},
      {"measurement": "MCC", "setting": "[10]", "result": 20, "unit": "µg/mL"},
      {"measurement": "EC50", "setting": "Human respirovirus 3", "result": "> 4", "unit": "µg/mL"},
      {"measurement": "EC50", "setting": "[11]", "result": "> 4", "unit": "µg/mL"},
      {"measurement": "EC50", "setting": "Sindbis virus", "result": "> 4", "unit": "µg/mL"},
      {"measurement": "EC50", "setting": "Coxsackievirus B4 [12]", "result": "> 4", "unit": "µg/mL"},
      {"measurement": "EC50", "setting": "Punta Toro virus", "result": "> 4", "unit": "µg/mL"},
      {"measurement": "selectivity ratio", "setting": "[13]", "result": 3.6},
      {"measurement": "selectivity ratio", "setting": "[14]", "result": 5},
      {"measurement": "selectivity ratio", "setting": "[15]", "result": 5},
      {"measurement": "selectivity ratio", "setting": "[16]", "result": 5},
      {"measurement": "selectivity ratio", "setting": "[17]", "result": 5},
      {"measurement": "Activity", "setting": "Vaccinia virus [18]", "result": "inactive"},
      {"measurement": "Activity", "setting": "Vaccinia virus [19]", "result": "inactive"},
      {"measurement": "Activity", "setting": "Vaccinia virus [20]", "result": "inactive"},
      {"measurement": "Activity", "setting": "Cowpox virus", "result": "inactive"}
    ]}
  ]
}
